Converted amounts (≈) assume the structure as drawn. The source made the active and inactive calls.
Legend:
[1] = biological target: Pyruvate kinase PKLR (Homo sapiens) (UniProt P30613); test: Activation of PKR assessed as ATP product formation by luminescent pyruvate kinase-luciferase coupled assay relative to control; parameters: concentration or dose not given beside the values
Summary of the method: (§1)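 Luciferase-coupled ATP production assay run as for PKM2: imidazole pH 7.2 buffer with KCl, MgCl2, Tween 20 and BSA, 0.1 mM ADP, 0.5 mM PEP, 1 h at r.t., Kinase-Glo luminescence. Enzyme final concentrations were PKM1 1 nM, PKL 0.1 nM, PKR 0.1 nM. % activation normalized to DMSO (neutral) and no-enzyme controls.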

Pyruvate kinase PKM [2] = biological target: T1, Pyruvate kinase PKM (Homo sapiens, UniProt P14618); test: Activation of PKM1 assessed as pyruvate formation by fluorescent pyruvate kinase-lactate dehydrogenase coupled assay
Target sequence in this assay (P14618 2-531 limits assumed): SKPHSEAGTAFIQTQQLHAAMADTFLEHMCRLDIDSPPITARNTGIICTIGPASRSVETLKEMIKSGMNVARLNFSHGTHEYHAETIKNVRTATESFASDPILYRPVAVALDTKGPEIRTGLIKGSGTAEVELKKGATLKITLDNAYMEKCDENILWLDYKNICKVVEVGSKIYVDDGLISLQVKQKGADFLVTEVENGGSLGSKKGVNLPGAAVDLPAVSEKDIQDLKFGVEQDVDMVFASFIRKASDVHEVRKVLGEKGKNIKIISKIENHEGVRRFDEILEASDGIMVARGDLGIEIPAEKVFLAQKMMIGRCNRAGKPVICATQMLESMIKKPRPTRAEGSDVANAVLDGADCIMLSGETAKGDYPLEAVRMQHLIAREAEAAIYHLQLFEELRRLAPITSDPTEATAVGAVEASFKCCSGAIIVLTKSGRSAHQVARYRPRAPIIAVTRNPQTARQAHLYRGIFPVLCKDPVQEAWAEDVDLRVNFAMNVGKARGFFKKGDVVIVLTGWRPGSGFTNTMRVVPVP

[3] = biological target: Pyruvate kinase PKLR (Homo sapiens) (UniProt P30613); test: Activation of PKL assessed as pyruvate formation by fluorescent pyruvate kinase-lactate dehydrogenase coupled assay relative to control; parameters: concentration or dose not given beside the values
[4] = biological target: Pyruvate kinase PKLR (Homo sapiens) (UniProt P30613); test: Activation of PKL assessed as ATP product formation by luminescent pyruvate kinase-luciferase coupled assay relative to control; parameters: concentration or dose not given beside the values; summary of the method: as §1
Pyruvate kinase PKM [5] = biological target: T1, Pyruvate kinase PKM; test: Activation of PKM2 assessed as ATP product formation by luminescent pyruvate kinase-luciferase coupled assay
Summary of the method: (§2)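 Recombinant human PKM2 (0.1 nM final) in 50 mM imidazole pH 7.2, 50 mM KCl, 7 mM MgCl2, 0.01% Tween 20, 0.05% BSA; 0.1 mM ADP, 0.5 mM PEP; 1 h at r.t., then Kinase-Glo luciferase read of ATP formed. Activation % = (c−n)/(n−i)×100 against DMSO and no-enzyme controls; 100% ≈ 2-fold over basal signal. Max response taken at 57 μM; three separate experiments.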
Target sequence in this assay (P14618 whole entry): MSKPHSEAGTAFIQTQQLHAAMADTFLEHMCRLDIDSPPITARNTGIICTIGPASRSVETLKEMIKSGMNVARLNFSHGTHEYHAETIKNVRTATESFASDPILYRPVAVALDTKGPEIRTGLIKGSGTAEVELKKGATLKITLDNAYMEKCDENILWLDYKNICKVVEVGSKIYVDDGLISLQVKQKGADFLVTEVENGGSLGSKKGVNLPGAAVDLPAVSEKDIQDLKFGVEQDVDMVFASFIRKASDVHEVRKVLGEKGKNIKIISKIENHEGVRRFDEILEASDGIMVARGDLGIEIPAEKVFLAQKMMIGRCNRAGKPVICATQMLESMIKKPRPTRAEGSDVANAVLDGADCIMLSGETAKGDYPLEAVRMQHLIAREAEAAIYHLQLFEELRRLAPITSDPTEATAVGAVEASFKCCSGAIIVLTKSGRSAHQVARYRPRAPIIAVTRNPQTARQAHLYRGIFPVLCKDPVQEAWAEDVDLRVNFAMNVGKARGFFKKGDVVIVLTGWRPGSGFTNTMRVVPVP

Pyruvate kinase PKM [6] = biological target: T1, Pyruvate kinase PKM; test: Activation of PKM1 assessed as ATP product formation by luminescent pyruvate kinase-luciferase coupled assay; summary of the method: as §1
Target sequence in this assay (P14618 2-531 limits assumed): as the sequence (P14618 2-531 limits assumed) above

Pyruvate kinase PKM [7] = biological target: T1, Pyruvate kinase PKM; test: Activation of PKM2 assessed as ATP product formation at 57 uM by luminescent pyruvate kinase-luciferase coupled assay relative to fructose-1,6-bis-phosphate; summary of the method: as §2
Target sequence in this assay (P14618 2-531 limits assumed): as above

[8] = biological target: Pyruvate kinase PKLR (Homo sapiens) (UniProt P30613); test: Activation of PKR assessed as pyruvate formation by fluorescent pyruvate kinase-lactate dehydrogenase coupled assay relative to control; parameters: concentration or dose not given beside the values
Pyruvate kinase PKM [9] = biological target: T1, Pyruvate kinase PKM; test: Activation of PKM2 assessed as pyruvate formation by fluorescent pyruvate kinase-lactate dehydrogenase coupled assay relative to fructose-1,6-bis-phosphate
Summary of the method: (§3)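 Kinetic PK–LDH coupled read: 10 nM hPK-M2 with 1 μM LDH in 50 mM Tris-Cl pH 8.0, 200 mM KCl, 15 mM MgCl2, 0.1 mM PEP, 4.0 mM ADP, 0.2 mM NADH. NADH fluorescence decrease was read at 30 s intervals over 3–6 min.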
Target sequence in this assay (P14618 2-531 limits assumed): as above

Pyruvate kinase PKM [10] = biological target: T1, Pyruvate kinase PKM; test: Activation of PKM2 assessed as reduction of Km for phosphoenolpyruvate relative to untreated control
Summary of the method: (§4)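 Steady-state kinetics were measured by the PK–LDH coupled assay at about 22 °C with 10 nM PKM2, 200 mM KCl and 15 mM MgCl2. One substrate (PEP or ADP) was varied with the other held at 4.0 mM, with or without activator. Fluorescence was converted to pmol NADH by a standard curve; initial rates (pmol/min) were fit for KM.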
Target sequence in this assay (P14618 2-531 limits assumed): as above

Pyruvate kinase PKM [11] = biological target: T1, Pyruvate kinase PKM; test: Activation of PKM2 in presence of excess of phosphoenolpyruvate level
Target sequence in this assay (P14618 2-531 limits assumed): as above

Pyruvate kinase PKM [12] = biological target: T1, Pyruvate kinase PKM; test: Activation of PKM2 assessed as effect on Km for ADP relative to untreated control; summary of the method: as §4
Pyruvate kinase PKM [13] = biological target: T1, Pyruvate kinase PKM; test: Activation of PKM2 assessed as pyruvate formation by fluorescent pyruvate kinase-lactate dehydrogenase coupled assay; summary of the method: as §3
Target sequence in this assay (P14618 whole entry): as the sequence (P14618 whole entry) above

[14] = Kinetic solubility by quantitative nitrogen detection assay; format: physicochemical
Summary of the method: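 Kinetic solubility was determined by quantitative nitrogen detection in three separate experiments.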

Chain of Pyruvate kinase PKLR (Homo sapiens) (P30613 whole entry, looked up): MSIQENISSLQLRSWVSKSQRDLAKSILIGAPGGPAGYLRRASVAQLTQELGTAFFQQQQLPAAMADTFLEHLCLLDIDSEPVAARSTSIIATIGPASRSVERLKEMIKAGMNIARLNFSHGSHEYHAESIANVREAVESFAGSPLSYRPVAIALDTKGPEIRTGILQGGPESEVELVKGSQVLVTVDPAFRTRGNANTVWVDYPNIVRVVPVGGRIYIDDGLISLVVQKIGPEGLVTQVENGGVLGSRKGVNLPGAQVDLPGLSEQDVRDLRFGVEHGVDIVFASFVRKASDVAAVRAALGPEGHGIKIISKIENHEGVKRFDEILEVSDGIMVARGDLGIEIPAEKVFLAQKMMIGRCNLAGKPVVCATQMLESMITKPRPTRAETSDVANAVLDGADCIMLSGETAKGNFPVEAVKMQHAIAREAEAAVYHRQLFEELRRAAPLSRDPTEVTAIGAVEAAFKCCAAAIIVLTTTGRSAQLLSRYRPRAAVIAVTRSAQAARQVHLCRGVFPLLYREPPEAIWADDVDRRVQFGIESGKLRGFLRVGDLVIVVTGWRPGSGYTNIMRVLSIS

Compound | Activity [1] [%] | Activity (Pyruvate kinase PKM [2]) | Activity [3] [%] | Activity [4] [%] | AC50 (Pyruvate kinase PKM [5]; read-out: AC50) [µM] | Activity (Pyruvate kinase PKM [6]) | Activity (Pyruvate kinase PKM [7]) | Activity [8] [%] | Activity (Pyruvate kinase PKM [9]) [%] | fold change (FC) (Pyruvate kinase PKM [10]) | Activity (Pyruvate kinase PKM [11]) | Activity (Pyruvate kinase PKM [12]) | AC50 (Pyruvate kinase PKM [13]) [µM] | solubility kinetic [14] [µM] | AC50 (Pyruvate kinase PKM [5])
C[C@H]1CN(S(=O)(=O)c2ccc3c(c2)OCCO3)CCN1S(=O)(=O)c1c(F)cccc1F | < 30 | inactive | < 30 | < 30 | 9.18 | inactive | 108% | < 30 | – | – | – | – | – | – | –
O=S(=O)(NC1CCN(S(=O)(=O)c2c(F)cccc2F)CC1)c1ccc2c(c1)OCCO2 | < 30 | inactive | < 30 | < 30 | 9 | inactive | – | < 30 | – | – | – | – | – | – | –
COc1ccc(S(=O)(=O)N2CCN(S(=O)(=O)c3ccc4c(c3)OCCO4)CC2)cc1 | < 30 | inactive | < 30 | < 30 | – | inactive | 92.2% | < 30 | 150 | 10 | inactive | inactive | 0.75 | – | –
Nc1cccc(S(=O)(=O)N2CCCN(S(=O)(=O)c3ccc4c(c3)OCCO4)CC2)c1 | < 30 | inactive | < 30 | < 30 | – | inactive | 81.7% | < 30 | – | – | – | – | – | 51.2 (≈ 23.2 µg/mL) | –
O=S(=O)(NCCNS(=O)(=O)c1c(F)cccc1F)c1ccc2c(c1)OCCO2 | < 30 | inactive | < 30 | < 30 | > 15 | inactive | 60.3% | < 30 | – | – | – | – | – | – | –
O=S(=O)(c1ccc2c(c1)OCCO2)N1CCN(S(=O)(=O)c2c(F)cccc2F)CC1 | < 30 | inactive | < 30 | < 30 | – | inactive | 94.4% | < 30 | – | – | – | – | – | < 1.1 | –
O=C(c1ccc2c(c1)OCCO2)N1CCN(S(=O)(=O)c2c(F)cccc2F)CC1 | < 30 | inactive | < 30 | < 30 | – | inactive | inactive | < 30 | – | – | – | – | – | – | Not Active
O=S(=O)(NC1CCN(S(=O)(=O)c2c(F)cccc2F)C1)c1ccc2c(c1)OCCO2 (stereo not drawn) | < 30 | inactive | < 30 | < 30 | > 10 | inactive | 83.7% | < 30 | – | – | – | – | – | – | –
O=S(=O)(NC1CCN(S(=O)(=O)c2ccc3c(c2)OCCO3)C1)c1c(F)cccc1F (stereo not drawn) | < 30 | inactive | < 30 | < 30 | > 15 | inactive | 82.4% | < 30 | – | – | – | – | – | – | –
COc1cc(F)c(S(=O)(=O)N2CCN(S(=O)(=O)c3cccc(N)c3)CC2)c(F)c1 | < 30 | inactive | < 30 | < 30 | 0.026 | inactive | 90.5% | < 30 | – | – | – | – | – | < 0.7 | –
O=S(=O)(NCC1CN(S(=O)(=O)c2ccc3c(c2)OCCO3)C1)c1c(F)cccc1F | < 30 | inactive | < 30 | < 30 | 4.47 | inactive | 93.3% | < 30 | – | – | – | – | – | – | –
Nc1cccc(S(=O)(=O)N2CCN(S(=O)(=O)c3c(F)cccc3F)CC2)c1 | < 30 | inactive | < 30 | < 30 | 0.099 | inactive | 84.4% | < 30 | – | – | – | – | – | 5.7 (≈ 2.38 µg/mL) | –
O=S(=O)(N[C@H]1CC[C@@H](NS(=O)(=O)c2c(F)cccc2F)CC1)c1ccc2c(c1)OCCO2 | < 30 | inactive | < 30 | < 30 | > 35 | inactive | 60.7% | < 30 | – | – | – | – | – | – | –
O=S(=O)(NCC1CN(S(=O)(=O)c2c(F)cccc2F)C1)c1ccc2c(c1)OCCO2 | < 30 | inactive | < 30 | < 30 | 3.05 | inactive | 108% | < 30 | – | – | – | – | – | – | –
O=S(=O)(c1ccc2c(c1)OCCO2)N1CCCN(S(=O)(=O)c2c(F)cccc2F)CC1 | < 30 | inactive | < 30 | < 30 | – | inactive | 120% | < 30 | – | – | – | – | – | 5.6 (≈ 2.66 µg/mL) | –
O=C(c1c(F)cccc1F)N1CCN(S(=O)(=O)c2ccc3c(c2)OCCO3)CC1 | < 30 | inactive | < 30 | < 30 | – | inactive | inactive | < 30 | – | – | – | – | – | – | Not Active
C[C@@H]1CN(S(=O)(=O)c2ccc3c(c2)OCCO3)CCN1S(=O)(=O)c1c(F)cccc1F | < 30 | inactive | < 30 | < 30 | 2.93 | inactive | 108% | < 30 | – | – | – | – | – | – | –
O=S(=O)(c1ccc2c(c1)OCCO2)N1CCN(S(=O)(=O)c2cccc[n+]2[O-])CC1 | < 30 | inactive | < 30 | < 30 | > 10 | inactive | 81.5% | < 30 | – | – | – | – | – | – | –
Nc1cccc(S(=O)(=O)N2CCN(S(=O)(=O)c3ccc4c(c3)OCCO4)CC2)c1 | < 30 | inactive | < 30 | < 30 | 0.043 | inactive | 83.7% | < 30 | – | – | – | – | – | 7.3 (≈ 3.21 µg/mL) | –
O=P(O)(O)OC[C@H]1O[C@@](O)(COP(=O)(O)O)[C@@H](O)[C@@H]1O | – | – | – | – | – | – | – | – | – | – | inactive | – | – | – | –
O=S(=O)(NC1CCN(S(=O)(=O)c2ccc3c(c2)OCCO3)CC1)c1c(F)cccc1F | < 30 | inactive | < 30 | < 30 | 3.69 | inactive | 101% | < 30 | – | – | – | – | – | – | –
COc1cc(F)c(S(=O)(=O)N2CCCN(S(=O)(=O)c3cccc(N)c3)CC2)c(F)c1 | < 30 | inactive | < 30 | < 30 | 0.223 | inactive | 92.5% | < 30 | – | – | – | – | – | 26.3 (≈ 12.1 µg/mL) | –
O=S(=O)(c1ccc2c(c1)OCO2)N1CCN(S(=O)(=O)c2c(F)cccc2F)CC1 | < 30 | inactive | < 30 | < 30 | – | inactive | 61% | < 30 | – | – | – | – | – | – | –
